High-throughput results (PubChem BioAssay)
RORA act: activators of human nuclear receptor RORA | activation, % at 10 µM | CHO-K1 Gal4-RORA LBD luciferase reporter, luminescence; percent increase over mock-subtracted basal signal | 1.5% of 65,000 active;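 active = activation above the mean of all tested compounds plus 3 SD, cut at about 49% in these data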;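 also: 0% = DMSO-treated RORA cells and 100% = added signal equal to DMSO minus mock-transfected cells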
SF-1 act: activators of human nuclear receptor SF-1. activation, % at 10 µM. Q13285. 1.9% of 65,000 active. CHO-K1 Gal4-SF-1 LBD luciferase reporter; % increase over DMSO SF-1-specific signal. AID 522;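 active = activation above the mean activation of all tested compounds plus 3 SD, cut at about 50% in these data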
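Material: Transient Gal4-SF-1 LBD reporter, CHO-K1 | Input: 4,000 cells/well | Dosing: One dose, 10 µM compound, 1% DMSO | Incubation: 20 h compound treatment, 37 °C | Detection: SteadyLite luciferase luminescence | Evaluation: Percent activation relative to DMSO median and mock-transfected background | Benchmarks: DMSO-treated SF-1-transfected cells as negative, DMSO-treated mock-transfected cells lacking SF-1 as background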
Htt clearance: compounds clearing mutant huntingtin protein; AID 853; inhibition, % at 1.5 µM; 0.42% of 47,000 active; HeLa Exon1htt(103Q)mCFP, aggregate imaging; zero = plate's median compound well;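 active = inhibition of aggregate fluorescence above about 70%, also judged a hit by eye on the cell image, limit read from the data, passing the limit was not always enough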;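 also: cells exposed to compound for three days before fixation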
M1 ag: activates the M1 muscarinic receptor. CHO-M1 cells, Fluo-4 calcium fluorescence, agonist mode; active compounds read high. B-score at 10 µM. 3% of 64,000 active;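 active = fluorescence rise, raw or as B-score row- and column-corrected plate score, outside the 99.7% band of its plate's samples, either direction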
M1 antag: M1 muscarinic receptor (rat) antagonism | P08482 | CHO-M1 cells, Fluo-4 calcium, ACh EC80 antagonist mode; active compounds read low | B-score at 10 µM | 3.4% of 64,000 active;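 active = calcium fluorescence response, raw or row-and-column corrected B-score, differing from the plate sample mean either way at a set confidence level, mostly lower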
Target sequence (P08482 whole entry, looked up): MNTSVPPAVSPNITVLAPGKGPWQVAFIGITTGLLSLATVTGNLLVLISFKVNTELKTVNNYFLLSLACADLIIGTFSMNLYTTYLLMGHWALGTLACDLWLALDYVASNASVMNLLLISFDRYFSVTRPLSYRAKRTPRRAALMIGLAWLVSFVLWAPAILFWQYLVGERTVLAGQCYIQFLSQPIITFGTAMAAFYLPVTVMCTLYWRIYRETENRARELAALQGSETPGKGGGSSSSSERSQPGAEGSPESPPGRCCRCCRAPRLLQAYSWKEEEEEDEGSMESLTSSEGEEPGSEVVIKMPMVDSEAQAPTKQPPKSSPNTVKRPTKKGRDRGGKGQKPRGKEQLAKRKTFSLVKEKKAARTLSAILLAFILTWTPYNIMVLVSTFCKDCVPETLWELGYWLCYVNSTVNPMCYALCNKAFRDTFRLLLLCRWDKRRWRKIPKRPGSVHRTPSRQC
D1 mod: allosterically modulates the human D1 dopamine receptor; P21728; HEK293 D1, CRE-luciferase, dopamine EC30 potentiation; actives deviate in either direction; B-score at 10 µM; 5.9% of 58,000 active;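 active = luminescence count or its row- and column-corrected plate score outside the 99.7% band of the plate's sample wells, on either side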
M1 antag confirm: confirmation of rat M1 muscarinic receptor antagonists. shares compounds with M1 antag. CHO-M1 cells, Fluo-4 calcium, ACh EC80 antagonism; active compounds read low. calcium response (max-min fluorescence) at 10 µM. 43% of 1,700 active;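 active = calcium response below the same-plate mean of wells given acetylcholine alone at its 80%-effect dose, minus 3 SD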;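 also: raw fluorescence intensity difference in arbitrary instrument units and not normalized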
mGluR4 antag: mGluR4 (human) activity, M1 antagonist secondary assay. CHO-mGluR4 calcium flux, Fluo-4 fluorescence, glutamate EC80; active compounds read low. 0.9% of 1,700 active. shares compounds with M1 antag. fluorescence response (max-min) at 10 µM;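 active = fluorescence response below the plate's average for near-maximal glutamate wells, less 3 SD of those wells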;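 also: raw unnormalized fluorescence span taken in the window right after glutamate addition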
D1 mod confirm: confirmation of human D1 dopamine receptor allosteric modulators. shares compounds with D1 mod. HEK293 D1 CRE-luciferase, dopamine EC30 potentiation; active compounds read high. 88% of 2,200 active. luminescence at 10 µM;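 active = luminescence in either of two replicates above the same-plate mean plus 3 SD of the low-dose dopamine control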
D1 no dopamine: activates D1 CRE-luciferase signal without dopamine present; shares compounds with D1 mod; HEK293 D1 CRE-luciferase, luminescence, no dopamine; active compounds read high; luminescence at 10 µM; 0.8% of 1,900 active; AID 646; in the data active = luminescence above about 3900
Isoprot counter: isoproterenol response counter-screen activity for D1 modulators. AID 647. HEK293 D1 CRE-luciferase, isoproterenol EC30 counter-screen. 63% of 2,200 active. calls only at 10 µM. shares compounds with D1 mod;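 active = luminescence in either replicate above plate mean of wells with a partly effective reference agonist dose plus 3 SD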;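 also: isoproterenol raises cAMP through native beta-adrenoceptor Gs so signal bypasses D1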
Starred values were filed as active, the others as inactive; i = inactive; x = not tested or not shown; + = active, no number. In the library only some 11% were active in any assay of this set; here they are far more common.

SMILES	RORA act	SF-1 act	Htt clearance	M1 ag	M1 antag	D1 mod	M1 antag confirm	mGluR4 antag	D1 mod confirm	D1 no dopamine	Isoprot counter
COC(=O)c1[nH]c2ccc(Cl)cc2c1NC(=O)CN1CCc2cc(OC)c(OC)cc2C1	8	-3	x	0.047	0.14	-0.012	x	x	x	x	x
CS(=O)(=O)NCCC1=CCCCC1	-19	-5	x	-0.31	0.0007	-0.00053	x	x	x	x	x
C/C=C/Cn1c(SCc2ccccc2)nc2c1c(=O)[nH]c(=O)n2C	-16	9	x	0.67	-2.7*	15*	589	245	16256*	1572	+
CCOC(=O)c1ccc(N2C(=O)CC(N3CCN(C/C=C/c4ccccc4)CC3)C2=O)cc1 (stereo unspecified)	5	-20	-68	-2.1	-3.8*	0.2	494*	231	x	x	x
COc1ccc(C(c2nnnn2Cc2ccc(F)cc2)N2CCN(c3ccc(OC)cc3)CC2)cc1 (stereo unspecified)	-1	11	x	0.8	-3.8*	-0.9	661	168	x	x	x
CCC(C)Nc1ncnc2c1cnn2Cc1ccc(Cl)cc1 (stereo unspecified)	-14	-24	x	3	-1.4	0.065	x	x	x	x	x
Cc1ccc2nc(NC3=NCN(Cc4ccccc4)CN3)nc(C)c2c1	-14	-6	x	0.14	-0.94	-0.48	x	x	x	x	x
O=c1c2[nH]c3ccccc3c2ncn1CCN1CCNCC1	1	-9	x	0.2	-3.1*	0.2	719	230	x	x	x
Cc1ccc(C)c(N2C(=O)CC(N3CCN(Cc4ccc5c(c4)OCO5)CC3)C2=O)c1 (stereo unspecified)	-14	7	x	-0.59	-2.9*	-0.7	542*	178	x	x	x
CC(=O)CCc1c[nH]c2c(C(=O)O)cccc12	7	24	x	-0.53	1.2	-0.5	x	x	x	x	x
CC1(C)CC(=O)C2=C(C1)Oc1ncn3nc(-c4cccnc4)nc3c1C2c1ccccc1 (stereo unspecified)	-25	-14	x	-0.22	0.42	-0.11	x	x	x	x	x
Cc1nc(N2CCN(C(=O)c3ccco3)CC2)c2c3c(sc2n1)CCC3	3	-10	x	2.4	-3.1*	-0.57	493	217	x	x	x
COc1ccc(C(=O)Nc2nnc(Cc3cccs3)s2)cc1OC	8	4	x	-1.1	-17*	3*	621	244	9388*	1740	i
CN(C(=O)COC(=O)c1nc(-c2ccccc2)n(-c2ccccc2)n1)C1CCS(=O)(=O)C1 (stereo unspecified)	15	6	x	0.33	-4.8*	x	231*	211	x	x	x
COC(=O)CC1Oc2ccccc2N(Cc2ccccc2)C1=O (stereo unspecified)	-16	-38	x	-0.054	-2.4*	3.5	669	243	x	x	x
COc1cc(C(=O)Nc2ccc(S(=O)(=O)NC(C)(C)C)cc2)cc(OC)c1OC	x	x	19	x	x	x	x	x	x	x	x
CCOC(=O)c1c(C)n(C)c2ccc(O)c(CN3CCC(C)CC3)c12	-5	-1	28	-1.3	-2*	0.016	543	251	x	x	x
CCOc1ccc(NC(=O)CN2CCN(CC(=O)Nc3ccc(F)cc3)CC2)cc1	-15	12	8	-0.24	0.2	0.0079	x	x	x	x	x
O=C(NCc1ccncc1)Nc1ccc(F)cc1	5	12	-34	-0.17	0.95	-0.54	x	x	x	x	x
COc1ccc(NC(=O)CSc2nnc(Cc3cccn3C)n2CCc2ccccc2)cc1OC	26	-4	31	0.82	0.54	-1.1	x	x	x	x	x
